{"data": "Results from different studies", "MDH2": "Malate dehydrogenase, mitochondrial (MDH2, Sus scrofa, UniProt P00346)", "note": "Each line is one published result; the experiments were not run side by side."}
{"Compound": "CCCCCCCCNc1cc(=O)[nH]c(=O)[nH]1", "target": "G-protein coupled receptor 84 (Gpr84, Mus musculus, UniProt Q8CIM5)", "effect on": "cAMP", "mode": "agonist", "measurement": "EC50", "result": "66 nM"}
{"Compound": "Cc1cc2nc3c(=O)[nH]c(=O)nc-3n(C[C@H](O)[C@H](O)[C@H](O)COP(=O)(O)OP(=O)(O)OC[C@H]3O[C@@H](n4cnc5c(N)ncnc54)[C@H](O)[C@@H]3O)c2cc1C", "target": "Ataxin-2 (Homo sapiens, UniProt Q99700)", "effect on": "binding", "notes": "lysate", "measurement": "Kd", "result": "22 nM"}
{"Compound": "Cc1cnc(-c2ccc(-c3ccc(NC(=O)Nc4c(F)cc(F)cc4F)cc3F)c3c2C(=O)NC3)[nH]1", "target": "NT-3 growth factor receptor (NTRK3, Homo sapiens, UniProt Q16288)", "effect on": "binding", "method": "competition with immobilised ligand", "measurement": "Kd", "result": "0.9 nM"}
{"Compound": "CC(=O)N[C@@H](CCCNC(=N)N)C(=O)NCC(=O)NCC(=O)N1CCC[C@H]1B(O)O", "target": "Dipeptidyl peptidase 4 (DPP4, Homo sapiens, UniProt P27487)", "effect on": "enzyme activity", "mode": "inhibitor", "method": "fluorescence", "measurement": "Ki", "result": "322 nM"}
{"Compound": "Cc1ncsc1-c1ccc(CNC(=O)[C@@H]2C[C@@H](O)CN2C(=O)[C@@H](NC(=O)CCCCCCCCCC(=O)N2CCN(CC[C@H](NC(=O)C3(N)CCN(c4ncnc5[nH]ccc45)CC3)c3ccc(Cl)cc3)CC2)C(C)(C)C)cc1", "target": "RAC-alpha serine/threonine-protein kinase (AKT1, Homo sapiens, UniProt P31749)", "effect on": "binding", "method": "competition with immobilised ligand", "measurement": "Kd", "result": "10 nM"}
{"Compound": "COc1c(Br)cccc1C(=O)Nc1ccc(Sc2nc3ccccc3s2)c(Cl)c1", "target": "MDH2", "effect on": "enzyme activity", "mode": "inhibitor", "measurement": "IC50", "result": "> 62500 nM"}
{"Compound": "CO[C@@H]1O[C@@H](C)[C@@H](O)[C@@H](O)[C@@H]1O", "target": "fleA (Aspergillus fumigatus, UniProt Q4WW81)", "effect on": "binding", "method": "ITC", "measurement": "Kd", "result": "76400 nM"}
{"Compound": "O=S(=O)(Nc1ccc(-c2nc3cc(NS(=O)(=O)c4ccccc4)ccc3o2)cc1)c1ccccc1", "target": "MDH2", "effect on": "enzyme activity", "mode": "inhibitor", "measurement": "IC50", "result": "> 62500 nM"}
{"Compound": "CC(C)C[C@H](NC(=O)[C@@H](N)CCCNC(=N)N)C(=O)N[C@@H](Cc1ccc(O)cc1)C(=O)N[C@@H](Cc1ccc(O)cc1)C(=O)N[C@@H](Cc1ccccc1)C(=O)N[C@@H](Cc1c[nH]c2ccccc12)C(=O)N[C@@H](CC(=O)O)C(=O)O", "target": "DNA dC->dU-editing enzyme APOBEC-3G (APOBEC3G, Homo sapiens, UniProt Q9HC16)", "effect on": "enzyme activity", "mode": "inhibitor", "measurement": "Ki", "result": "~650 nM"}
{"Compound": "O=S(=O)(Nc1ccc(-c2nc3cc(NS(=O)(=O)c4cccc5ccccc45)ccc3o2)cc1)c1cccc2ccccc12", "target": "MDH2", "effect on": "enzyme activity", "mode": "inhibitor", "measurement": "IC50", "result": "> 62500 nM"}
{"Compound": "CC(C)(C)n1nc(-c2cnc3cc(OC4CC4)ccc3c2)c(C(N)=O)c1N", "target": "Calcium/calmodulin-dependent protein kinase kinase 2 (CAMKK2, Homo sapiens, UniProt Q96RR4)", "effect on": "cell-free assay", "measurement": "IC50", "result": "> 10000 nM"}
{"Compound": "CNC(=O)c1cc2c(Oc3ccc(NC(=O)C4(C(=O)Nc5ccc(F)cc5)CC4)cc3)ccnc2cc1OC", "target": "Tyrosine-protein kinase Mer (MERTK, Homo sapiens, UniProt Q12866)", "effect on": "enzyme activity", "mode": "inhibitor", "method": "radiometric", "measurement": "IC50", "result": "0.9 nM"}
{"Compound": "O=C(/C=C/c1ccc(-n2ccnc2)cc1)N1CCN(C(=O)c2ccco2)CC1", "target": "Protein ENL, YEATS (MLLT1, Homo sapiens, UniProt Q03111)", "effect on": "binding", "method": "BLI", "measurement": "Kd", "result": "14000 nM"}
{"Compound": "CCCN1CCN(c2ccc(-c3cncc(Cl)c3N3CCC4(CCNC4=O)CC3)cc2)CC1", "target": "Cyclin-dependent kinase 1 (CDK1, Homo sapiens, UniProt P06493)", "effect on": "cell-free assay", "notes": "lysate", "measurement": "Kd", "result": "18900 nM"}
